Published values collected from several papers.
Each line is one published result; the experiments were not run side by side.
Target: Rho-associated protein kinase 1 (ROCK1, Homo sapiens, UniProt Q13464)

Compound	assay	setting	endpoint	value
Cn1cc(-c2cc(F)cc(N3CCn4c(cc5c4CCCC5)C3=O)c2CO)cc(Nc2ccc(N3CCN(C4COC4)CC3)cn2)c1=O	enzyme activity, inhibitor	0.1 µM	inhibition	0%
COc1cc(Nc2ncc(F)c(Nc3ccc4c(n3)NC(=O)C(C)(C)O4)n2)cc(OC)c1OC	binding	10 µM	inhibition	86%
Cn1cc(-c2cccc(N3CCc4c(sc5c4CC(C)(C)C5)C3=O)c2CO)cc(Nc2ccncn2)c1=O	enzyme activity, inhibitor	1 µM	inhibition	1%
Nc1ncc(-c2nc(N3CCOCC3)nc(N3CCOCC3)n2)c(C(F)F)n1	binding, competition with immobilised ligand	10 µM	remaining binding	99%
CC(C)(C)c1cc(C=C(C#N)C#N)cc(Br)c1O	enzyme activity, inhibitor	0.5 µM	remaining activity	82.9%
COc1ncccc1-c1cnn2ccc(N3CCN(C(=O)OC(C)C)CC3)nc12	binding, competition with immobilised ligand	1 µM	remaining binding	95%
Cn1cncc1[C@](O)(COc1ccc(C#N)cc1-c1ccc(OC(F)(F)F)cc1)c1ccc(C#N)cc1	cell-free assay, competition with immobilised ligand	1 µM	remaining binding	100%
O=c1[nH]c2ccccc2n1C1CCN(Cc2ccc(-c3[nH]c4cc5ncnc5cc4nc3-c3ccccc3)cc2)CC1	cell-free assay	0.5 µM	remaining signal	101%
C#Cc1n[nH]c2c(-c3cn([C@@H](C)c4ccccn4)c(=O)[nH]c3=O)cc(F)cc12	enzyme activity, inhibitor	0.1 µM	inhibition	6.5%
N#CC1(c2ccccn2)CCN(Cc2cc(C(=O)O)c(=O)n3ccccc23)CC1	cell-free assay, competition with immobilised ligand	1 µM	remaining binding	86%
